What all share (type): functional
The test system of assay [1] is MCF7. Nature of the assay: Induction of apoptosis in human MCF7 cells assessed as early apoptotic cells at 5 uM after 24 hrs by Annexin V-FITC/propidium iodide staining-based flow cytometric analysis (reference value: 2.1%). In outline:
(§1)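 Log-phase cells seeded in 6-well plates and treated after adhesion; incubated in cycles of 6 h on/6 h off up to 48 h. Collected after PBS washes and trypsin, resuspended in Ca2+-enriched binding buffer. Stained with annexin V (1 µg/mL) plus PI (0.5 µg/mL) 15 min in the dark at room temperature. 10,000 events, FL1 vs FL2. At least three repeats.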

Assay [2] deals with MCF7. Nature of the assay: Induction of apoptosis in human MCF7 cells assessed as late apoptotic cells at 1 uM after 6 hrs by Annexin V-FITC/propidium iodide staining-based flow cytometric analysis (reference value: 4.7%). In outline:
as §1

For assay [3], the system named is MCF7. Nature of the assay: Induction of apoptosis in human MCF7 cells assessed as viable cells at 5 uM after 48 hrs by Annexin V-FITC/propidium iodide staining-based flow cytometric analysis (reference value: 87.9%). The note with it: MCF7, 48 h, read-out: Activity. A general note: A flow cytometer gives signals particle by particle.
Assay [4] deals with MCF7. Nature of the assay: Induction of apoptosis in human MCF7 cells assessed as viable cells at 50 uM after 6 hrs by Annexin V-FITC/propidium iodide staining-based flow cytometric analysis (reference value: 92.8%). The note with it: MCF7, 6 h, read-out: Activity.

On to `COc1cc([C@@H]2c3cc4c(cc3[C@@H](O[C@@H]3O[C@@H]5CO[C@@H](C)O[C@H]5[C@H](O)[C@H]3O)[C@H]3COC(=O)[C@H]23)OCO4)cc(OC)c1O` [ETOPOSIDE], for which the Activity is listed as 6.7% in assay [1] and 7.1% in assay [2]. Also, the viability at 5 µM in assay [3] turned out to be 21.7%. The viability at 50 µM in assay [4] turned out to be 91.6%.

These data come from ChEMBL document CHEMBL4346667 (Eur J Med Chem, 2019).
